In brackets after ≈: the same amount, converted by molar mass. Activity calls are given as the source filed them. The calls are words filed in the database; no cut-off is given here.
How the values were obtained:
Pseudomonas aeruginosa [1] = assay: Inhibition of LasR-dependent quorum sensing activity in Pseudomonas aeruginosa harboring reporter plasmid lasB-GFP assessed as reduction in GFP expression up to 100 ug/ml measured every 15 mins for 14 hrs by fluorescence assay
In short: (§1)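 P. aeruginosa lasB-gfp and rhlA-gfp reporters, grown 16 h at 37 °C with shaking, then diluted to OD450 0.1 in BT minimal medium (10% A10, 0.5% glucose, 0.5% Casamino Acids). No added signal molecule. Fluorescence at 485/535 nm and growth monitored every 15 min for 14 h at 34 °C. Concentrations up to 100 µg/ml.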

[2] = molecular target: T1, HTH-type quorum-sensing regulator RhlR (Pseudomonas aeruginosa (strain ATCC 15692 / PAO1 / 1C / PRS 101 / LMG12228)) (UniProt P54292); assay: Inhibition of RhlR-dependent quorum sensing activity in Pseudomonas aeruginosa harboring reporter plasmid rhlA-gfp assessed as reduction in GFP expression up to 100 ug/ml measured every 15 mins for 14 hrs by fluorescence assay; in short: as §1
T1 sequence (whole entry): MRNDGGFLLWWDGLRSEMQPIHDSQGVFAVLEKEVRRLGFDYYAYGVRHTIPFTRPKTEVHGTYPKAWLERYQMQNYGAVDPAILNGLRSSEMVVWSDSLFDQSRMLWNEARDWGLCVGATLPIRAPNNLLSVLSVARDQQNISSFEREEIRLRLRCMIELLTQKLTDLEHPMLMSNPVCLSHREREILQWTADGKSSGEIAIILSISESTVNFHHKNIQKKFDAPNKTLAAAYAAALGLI

Escherichia coli [3] = assay: Growth inhibition of Escherichia coli at 0.39 to 100 ug/ml
In short: (§2)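 luxI-gfp E. coli reporter grown 16 h at 37 °C, shaking 180 rpm, then diluted to OD450 0.1 in BT minimal medium with 10% A10, 0.5% glucose and 0.5% Casamino Acids. 3-oxo-C6-HSL added at 10 nM final. Compounds run in triplicate as 2-fold dilutions from 100 μg/ml. GFP (ex 485/em 535) and OD450 read every 15 min for 14 h at 34 °C. IC50 taken from GFP curves.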

Saccharomyces cerevisiae = assay: Inhibition of yeast Pma1 at 100 uM preincubated for 30 mins by spectrophotometric method
In short: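 Pma1 purified from Saccharomyces cerevisiae plasma membrane, 0.5 µg per reaction. Enzyme preincubated 30 min at room temperature with 100 µM compound. Reaction buffer: 5 mM ATP, 10 mM MgSO4, 50 mM KNO3, 5 mM NaN3, 3.5 mM molybdate, 20 mM MES-KOH pH 5.9. Run 30 min, then stopped with acidic molybdate/ascorbate/SDS. Released phosphate read at 860 nm after arsenite-citrate treatment (Baginski method).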

Escherichia coli [4] = assay: Inhibition of LuxR-dependent quorum sensing activity in Escherichia coli harboring reporter plasmid LuxI-GFP assessed as reduction in 3-oxo-C6-HSL-induced GFP expression up to 100 ug/ml measured every 15 mins for 14 hrs by fluorescence assay; in short: as §2
Pseudomonas aeruginosa [5] = assay: Inhibition of LasR-dependent quorum sensing activity in Pseudomonas aeruginosa harboring reporter plasmid lasB-GFP assessed as reduction in GFP expression at >125 ug/ml measured every 15 mins for 14 hrs by fluorescence assay
In short: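 P. aeruginosa lasB-gfp monitor: 16 h overnight culture (37 °C, 180 rpm) diluted to OD450 0.1 in BT minimal medium plus 10% A10, 0.5% glucose, 0.5% Casamino Acids. No signal molecule added. GFP at ex 485/em 535 nm with growth, every 15 min over 14 h at 34 °C. Triplicate, 2-fold dilutions from 1000 μg/ml.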

Pseudomonas aeruginosa [6] = assay: Growth inhibition of Pseudomonas aeruginosa at >125 ug/ml
[7] = Inhibition of LuxR-dependent quorum sensing activity in Escherichia coli harboring reporter plasmid LuxI-GFP assessed as reduction in 3-oxo-C6-HSL-induced GFP expression measured every 15 mins for 14 hrs by fluorescence assay; in short: as §2

For `Cc1cc(-c2ccc(C(=O)O)nc2)c2ccccc2n1`, the inhibition (Pseudomonas aeruginosa [1]) was “inactive”, the inhibition [2] was “inactive” and the “growth inhibition (GI)” value (Escherichia coli [3]) was “Non-Toxic”. For the same molecule, the inhibition (Saccharomyces cerevisiae) was “inactive” and the inhibition (Escherichia coli [4]) was “inactive”.

With `O=C(O)c1ccc(-c2cccc3ccccc23)cn1` the inhibition (Pseudomonas aeruginosa [1]) was “inactive”, the inhibition [2] was “inactive” and the inhibition (Saccharomyces cerevisiae) was “inactive”.

With `COc1ccc2nccc(-c3ccc(C(=O)O)nc3)c2c1` the inhibition (Pseudomonas aeruginosa [1]) was “inactive”, the inhibition [2] was “inactive” and the “growth inhibition (GI)” value (Escherichia coli [3]) was “Non-Toxic”. For the same molecule, the inhibition (Saccharomyces cerevisiae) was “inactive” and the inhibition (Escherichia coli [4]) was “inactive”.

For `COC(=O)c1ccc(Br)cn1`, the inhibition (Pseudomonas aeruginosa [1]) was “inactive”, the inhibition [2] was “inactive” and the inhibition (Pseudomonas aeruginosa [5]) was “Active”. For the same molecule, the “growth inhibition (GI)” value (Pseudomonas aeruginosa [6]) was “Non-Toxic”, the inhibition (Saccharomyces cerevisiae) was “inactive” and the inhibition (Escherichia coli [4]) was “inactive”.

In the case of `CCOC(=O)c1ccc(Br)cn1`, the inhibition (Pseudomonas aeruginosa [1]) is reported as “inactive”, the inhibition [2] is reported as “inactive” and the inhibition (Saccharomyces cerevisiae) is reported as “inactive”.

With `O=C(O)c1ccc(OCC2CC2)cn1` the inhibition (Pseudomonas aeruginosa [1]) was “inactive”, the inhibition [2] was “inactive” and the “growth inhibition (GI)” value (Escherichia coli [3]) was “Toxic”. The inhibition (Saccharomyces cerevisiae) was “inactive” and the inhibition (Escherichia coli [4]) was “Active”.

For `Cc1ccc(-c2ccc(C(=O)O)nc2)cc1`, the inhibition (Pseudomonas aeruginosa [1]) was “inactive”, the inhibition [2] was “inactive” and the inhibition (Saccharomyces cerevisiae) was “inactive”.

For `COC(=O)c1ccc(-c2cc(C)nc3ccccc23)cn1`, the inhibition (Pseudomonas aeruginosa [1]) was “inactive”, the inhibition [2] was “inactive” and the inhibition (Saccharomyces cerevisiae) was “inactive”.

In the case of `Cn1cc2ccc(-c3ccc(C(=O)O)nc3)cc2n1`, the inhibition (Pseudomonas aeruginosa [1]) is reported as “inactive”, the inhibition [2] is reported as “inactive” and the inhibition (Saccharomyces cerevisiae) is reported as “inactive”.

In the case of `CCCOc1ccc(C(=O)O)nc1`, the inhibition (Pseudomonas aeruginosa [1]) is reported as “inactive”, the inhibition [2] is reported as “inactive” and the “growth inhibition (GI)” value (Escherichia coli [3]) is reported as “Toxic”. For the same molecule, the inhibition (Saccharomyces cerevisiae) was “inactive” and the inhibition (Escherichia coli [4]) was “Active”.

In the case of `Cc1ccc(-c2ccc(C(=O)O)nc2)s1`, the inhibition (Pseudomonas aeruginosa [1]) is reported as “inactive”, the inhibition [2] is reported as “inactive” and the inhibition (Saccharomyces cerevisiae) is reported as “inactive”.

With `CCCNC(=O)c1ccc(NCCC)cn1` the inhibition (Pseudomonas aeruginosa [1]) was “inactive”, the inhibition [2] was “inactive” and the inhibition (Saccharomyces cerevisiae) was “inactive”.

For `CCOC(=O)c1ccc(-c2ccccc2)cn1`, the IC50 [7] was 12 µg/mL (≈ 52.8 µM), the inhibition (Pseudomonas aeruginosa [1]) was “inactive” and the inhibition [2] was “inactive”. For the same molecule, the “growth inhibition (GI)” value (Escherichia coli [3]) was “Non-Toxic” and the inhibition (Saccharomyces cerevisiae) was “inactive”.

With `O=C(COc1ccc(C(=O)O)nc1)Nc1ccccc1` the inhibition (Pseudomonas aeruginosa [1]) was “inactive”, the inhibition [2] was “inactive” and the “growth inhibition (GI)” value (Escherichia coli [3]) was “Non-Toxic”. The inhibition (Saccharomyces cerevisiae) was “inactive” and the inhibition (Escherichia coli [4]) was “inactive”.

For `CCCOc1ccc(C(=O)OC)nc1`, the inhibition (Pseudomonas aeruginosa [1]) was “inactive”, the inhibition [2] was “inactive” and the “growth inhibition (GI)” value (Escherichia coli [3]) was “Non-Toxic”. The inhibition (Saccharomyces cerevisiae) was “inactive”.

In the case of `CCOC(=O)c1ccc(-c2cccc3ccccc23)cn1`, the inhibition (Pseudomonas aeruginosa [1]) is reported as “inactive”, the inhibition [2] is reported as “inactive” and the inhibition (Saccharomyces cerevisiae) is reported as “inactive”.

With `COC(=O)c1ccc(OCC2CC2)cn1` the IC50 [7] was 14 µg/mL (≈ 67.6 µM), the inhibition (Pseudomonas aeruginosa [1]) was “inactive” and the inhibition [2] was “inactive”. For the same molecule, the “growth inhibition (GI)” value (Escherichia coli [3]) was “Non-Toxic” and the inhibition (Saccharomyces cerevisiae) was “inactive”.

With `COC(=O)c1ccc(-c2cccc(OC)n2)cn1` the IC50 [7] was 95 µg/mL (≈ 389 µM), the inhibition (Pseudomonas aeruginosa [1]) was “inactive” and the inhibition [2] was “inactive”. The “growth inhibition (GI)” value (Escherichia coli [3]) was “Non-Toxic” and the inhibition (Saccharomyces cerevisiae) was “inactive”.

With `COC(=O)c1ccc(-c2ccc(C)s2)cn1` the inhibition (Pseudomonas aeruginosa [1]) was “inactive”, the inhibition [2] was “inactive” and the inhibition (Saccharomyces cerevisiae) was “inactive”.

In the case of `O=C(O)c1ccc(-c2ccco2)cn1`, the inhibition (Pseudomonas aeruginosa [1]) is reported as “inactive”, the inhibition [2] is reported as “inactive” and the “growth inhibition (GI)” value (Escherichia coli [3]) is reported as “Toxic”. The inhibition (Saccharomyces cerevisiae) was “inactive” and the inhibition (Escherichia coli [4]) was “Active”.

For `CCOC(=O)c1ccc(CSCC)cn1`, the inhibition (Pseudomonas aeruginosa [1]) was “inactive”, the inhibition [2] was “inactive” and the inhibition (Saccharomyces cerevisiae) was “inactive”.
